Test results reported in ChEMBL document CHEMBL1158485, “Inhibition of glyoxalase I: the first low-nanomolar tight-binding inhibitors” (J Med Chem, 2009).

Tests used:
[1] = Stability in presence of equine kidney gamma-glutamyltranspeptidase at pH 8.4 by TLC; type: ADME
Method in brief: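 Inhibitor at 10 mM stock in 200 mM 2-amino-2-methyl-1,3-propanediol buffer, incubated at 37 °C with equine kidney γ-GT (0.54 mg/100 μL stock) plus Gly-Gly acceptor (40 mM stock). Breakdown was followed by TLC with UV, iodine and fluorescamine detection.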

Glyoxalase I = molecular target: T1, Glyoxalase I (Saccharomyces cerevisiae S288c, UniProt P50107); experiment: Inhibition of yeast glyoxalase 1
T1 sequence (P50107 whole entry): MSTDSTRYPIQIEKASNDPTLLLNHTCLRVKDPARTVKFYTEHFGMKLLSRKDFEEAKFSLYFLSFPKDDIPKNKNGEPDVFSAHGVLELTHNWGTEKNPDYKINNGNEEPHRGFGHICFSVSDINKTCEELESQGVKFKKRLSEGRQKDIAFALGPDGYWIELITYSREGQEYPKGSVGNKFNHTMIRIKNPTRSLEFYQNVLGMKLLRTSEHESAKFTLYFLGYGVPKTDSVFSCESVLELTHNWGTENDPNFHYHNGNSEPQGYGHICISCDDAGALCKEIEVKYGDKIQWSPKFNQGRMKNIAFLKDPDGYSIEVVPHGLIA
Method in brief: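 Yeast glyoxalase I run at 30 °C in 0.05 M phosphate buffer pH 6.6 with 0.1% BSA. Methylglyoxal (distilled, resin-treated, standardized) was present at up to 6.0 mM and fresh GSH at up to 1.3 mM. Inhibitor solutions were aqueous, adjusted to pH 6.6. Mixtures equilibrated for 6 min, then the initial rate was read as the A240 rise.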

Compound | Stability [1] | Ki (Glyoxalase I) [nM]
N[C@@H](CNC(=O)N[C@@H](CCC(=O)N(O)c1ccc(Br)cc1)C(=O)NCC(=O)O)C(=O)O | Stable | 32.6
N[C@@H](CCC(=O)N[C@@H](CSCc1ccc(Br)cc1)C(=O)NCC(=O)O)C(=O)O |  | 6280
N[C@@H](CCC(=O)N[C@@H](CCC(=O)N(O)c1ccc(Br)cc1)C(=O)NCC(=O)O)C(=O)O.O=C(O)C(F)(F)F | Unstable | 6.17
N[C@@H](CNC(=O)N[C@@H](CSCc1ccc(Br)cc1)C(=O)NCC(=O)O)C(=O)O |  | 12800
N[C@@H](CCC(=O)N[C@@H](CCN(O)C(=O)c1ccc(Br)cc1)C(=O)NCC(=O)O)C(=O)O.O=C(O)C(F)(F)F | Stable | 123
N[C@@H](CCC(=O)N[C@H](CCC(=O)N(O)c1ccc(Br)cc1)C(=O)NCC(=O)O)C(=O)O.O=C(O)C(F)(F)F | Stable | 1660
